GASC1 inh = inhibitors of GASC-1 (KDM4C) histone demethylase, primary screen, biochemical, single concentration HTS | GST-KDM4C 2-372, H3K9me3 peptide, LANCE TR-FRET | inhibition, % at 12.5 µM | 0.15% of 96,000 active;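 active = mean replicate inhibition above about 25%, with at least 55% of replicates also reaching it, limit read from the data, passing the limit was not always enough; inconclusive = only one of those two conditions met; inactive = neither condition met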
Target sequence (Q9H3R0 2-372 limits assumed): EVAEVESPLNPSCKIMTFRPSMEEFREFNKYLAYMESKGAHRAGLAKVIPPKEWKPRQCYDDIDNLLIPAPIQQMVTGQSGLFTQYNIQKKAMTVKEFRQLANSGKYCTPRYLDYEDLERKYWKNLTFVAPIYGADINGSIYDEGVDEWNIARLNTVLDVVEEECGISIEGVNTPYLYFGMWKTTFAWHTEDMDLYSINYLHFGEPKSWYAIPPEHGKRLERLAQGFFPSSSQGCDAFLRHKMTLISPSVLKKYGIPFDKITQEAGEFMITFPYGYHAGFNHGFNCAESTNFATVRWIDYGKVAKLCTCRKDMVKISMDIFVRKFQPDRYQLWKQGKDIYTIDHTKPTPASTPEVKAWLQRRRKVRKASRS
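Test system: N-terminal GST-fused human GASC-1 (KDM4C) fragment, residues 2-372; quantity: GASC-1 enzyme at 10 nM final in reaction; dosing: single dose; schedule: 30 min demethylation and 1 h detection at room temperature; signal: LANCE TR-FRET, excitation 340 nm, emissions 618 and 671 nm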
T cruzi growth-1 = T. cruzi intracellular proliferation inhibitors, primary screen, cell-based, beta-gal Tulahuen parasites, NIH3T3 host, luminescence | T. cruzi beta-gal in NIH3T3, GalScreen luminescence, 90 h | inhibition, % at 8.34 µM | 5.9% of 77,000 active | AID 624255, 2012;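 active = mean inhibition above about 93%, with at least 55% of replicates each passing it, limit read from the data, passing the limit was not always enough; inconclusive = only one of those two conditions holds; inactive = neither condition holds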
IDH1 mut inh = inhibitors of IDH1 R132H reductase, primary screen, biochemical, plate reader, single point | diaphorase/resazurin fluorescence, 60 min | inhibition, % at 10 µM | 0.18% of 70,000 active | AID 624101, 2012; in the data active = inhibition above about 34%; inconclusive = no clear call, values can overlap the other calls; inactive = below about 11%;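 note: 0% = DMSO and 100% = no enzyme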
T cruzi growth-2 = T. cruzi intracellular proliferation inhibitors, confirmation, cell-based, NIH3T3 host, beta-gal parasite, luminescence, cherry-pick; shares compounds with T cruzi growth-1; T. cruzi beta-gal in NIH3T3, GalScreen luminescence, 90 h; inhibition, % at 8.35 µM; 72% of 5,600 active; AID 651739, 2012;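 active = mean replicate inhibition above about 95% and at least 55% of replicates individually reaching it, limit read from the data; inconclusive = only one of the two criteria is met; inactive = neither criterion is met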
T cruzi growth-3 = inhibitors of intracellular T. cruzi replication, confirmation, NIH3T3 host cells, beta-gal parasites, cherry-pick, set 2. shares compounds with T cruzi growth-1. AID 651740, 2012. T. cruzi beta-gal in NIH3T3, GalScreen luminescence, 90 h. 21% of 5,600 active. inhibition, % at 2.09 µM;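 active = mean inhibition above about 95%, with at least 55% of replicates also reaching it, limit read from the data; inconclusive = meets just one of the two conditions; inactive = meets neither condition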;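 note: plate controls were neutral control median for no effect and positive control median for full effect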
NIH3T3 tox = cytotoxicity in mouse NIH/3T3 fibroblasts, confirmation, cytotoxicity control for T. cruzi proliferation inhibitor project, cell-based, cherry-pick, single point; 14% of 5,600 active; shares compounds with T cruzi growth-1; NIH/3T3 viability, CellTiter-Glo ATP luminescence, 90 h; cytotoxicity (signal decrease), % at 8.35 µM;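 active = mean signal decrease across replicates above about 35% based on untreated-well scatter, with enough replicates individually passing, limit read from the data; inconclusive = no rule stated though some were filed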;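 note: 0% = median of neutral control wells and 100% = median of positive control wells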
NIH3T3 tox 2 = NIH/3T3 fibroblast cytotoxicity, confirmation, cytotoxicity control, cell-based, cherry-pick, single point, set 2; NIH/3T3 viability, CellTiter-Glo ATP luminescence, 90 h; inhibition, % at 24.9 µM; AID 651744, 2012; 56% of 5,600 active; shares compounds with T cruzi growth-1;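 active = mean loss of cell viability signal at or above a set limit, and enough replicates individually reaching it; inconclusive = meets only the mean limit or only the replicate share; inactive = meets neither condition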;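 note: 0% = median of neutral control wells and 100% = median of positive control wells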
Active calls of the source: *; u = inconclusive; x = no result shown. This excerpt belongs to a sample that is enriched for hits.

SMILES	GASC1 inh	T cruzi growth-1	IDH1 mut inh	T cruzi growth-2	T cruzi growth-3	NIH3T3 tox	NIH3T3 tox 2
CCN1CCN(C(=O)CSc2nc(-c3ccc(OC)c(OC)c3)cc(C(F)(F)F)n2)CC1	x	x	1.5	x	x	x	x
COc1ccc(S(=O)(=O)N(C)C[C@@H]2Oc3cc(C#CC4CCCC4)ccc3S(=O)(=O)N([C@H](C)CO)C[C@@H]2C)cc1	-1.8	73.5	x	x	x	x	x
C[C@@H]1CCCCO[C@@H](CN(C)C(=O)Nc2ccccc2)[C@H](C)CN([C@@H](C)CO)C(=O)c2cc(NC(=O)Nc3ccc(F)cc3)ccc2O1	0.0	97.1*	-0.5	114.2*	57.8	-16.4	-20.2
O=C(Cn1nnc2ccccc21)c1ccc(Oc2ccc([N+](=O)[O-])cc2)cc1	x	x	1.5	x	x	x	x
CC(C)NC(=O)N1CCCCN2[C@H](CO)[C@@H](c3ccc(C#C[C@H](C)O)cc3)[C@H]2C1	0.3	31.1	x	x	x	x	x
CC(C)CC#Cc1cnc2c(c1)C(=O)N([C@H](C)CO)C[C@@H](C)[C@H](CN(C)C(=O)Nc1cc(F)ccc1F)O2	0.1	106.7	x	x	x	x	x
C[C@H](CO)N1C[C@H](C)[C@@H](CN(C)Cc2ccc(Oc3ccccc3)cc2)Oc2c(NC(=O)c3ccc(-c4nccs4)cc3)cccc2C1=O	-9.4	u	1.0	99.6*	112.4*	-7.8	-11.2
Cc1cc(C)c(C#N)c(SCC(=O)Nc2ccc(C(N)=O)cc2)n1	x	x	-0.2	x	x	x	x
Cc1cc(C(=O)Nc2cccc3c2O[C@H](CN(C)Cc2ccc(Oc4ccccc4)cc2)[C@H](C)CN([C@@H](C)CO)C3=O)n(C)n1	0.3	-29.9	x	x	x	x	x
O=c1c(F)cn(CC2CC(c3ccccc3)=NO2)c(=O)n1CC1CC(c2ccccc2)=NO1 (stereo unspecified)	x	x	-0.8	x	x	x	x
CN(C)C(=O)c1ccc(-c2ccc([C@@H]3[C@H](CO)N4CCCCN(Cc5cccnc5)C[C@@H]34)cc2)cc1	-0.9	83.3	x	x	x	x	x
COc1ccccc1-c1ccc2c(c1)O[C@H](CN(C)C(=O)c1ccccc1)[C@H](C)CN([C@H](C)CO)S2(=O)=O	-1.3	10.2	0.0	x	x	x	x
C[C@@H]1CN([C@@H](C)CO)S(=O)(=O)c2ccc(/C=C/c3ccccc3)cc2O[C@@H]1CN(C)C(=O)Nc1ccc(F)cc1	-4.8	122.6*	0.6	101.7*	103.7*	31.5	47.5*
C[C@@H]1CN([C@H](C)CO)C(=O)c2cc(NS(=O)(=O)c3ccc(Cl)cc3)ccc2O[C@H]1CN(C)Cc1ccc(C(F)(F)F)cc1	1.2	80.3	2.6	x	x	x	x
COc1ccccc1-c1ccc([C@@H]2[C@@H](CO)N3CCCCN(C(=O)NC4CCCC4)C[C@@H]23)cc1	1.4	77.4	x	x	x	x	x
O=S(=O)(Cc1ccccc1)N1CCCCN2[C@H](CO)[C@H](c3ccc(-c4cccnc4)cc3)[C@H]2C1	-1.1	108.2*	x	107.5*	59.4	2.3	27.4*
COCC#Cc1ccc([C@H]2[C@@H](CO)N3CCCCN(C(=O)CN(C)C)C[C@H]23)cc1	-0.7	120.7*	x	50.5	35.5	-24.2	-4.0
CCc1cnc(N2[C@H](C#N)[C@H](c3ccc(-c4cccc(F)c4)cc3)[C@H]2CO)s1	-2.6	105.4*	x	104.6*	92.8	10.2	26.0*
C[C@@H]1O[C@@H](O[C@@H]2[C@@H](O)[C@H](O[C@@H]3[C@@H](O)[C@@H](O)[C@H](O[C@H]4[C@H](OC(=O)[C@]56CCC(C)(C)C[C@H]5C5=CCC7[C@@]8(C)C[C@H](O)[C@H](O[C@@H]9O[C@H](C(=O)O)[C@@H](O)[C@H](O)[C@H]9O)[C@@](C)(CO)C8[C@H](O)C[C@@]7(C)[C@]5(C)C[C@H]6O)O[C@@H](CO)[C@@H]4O)O[C@H]3C)OC[C@H]2O)[C@H](O)[C@H](O)[C@H]1O (stereo partly specified)	x	x	0.6	x	x	x	x
COc1ccc(C#Cc2cnc3c(c2)C(=O)N([C@@H](C)CO)C[C@H](C)[C@@H](CN(C)C(=O)c2ccccc2F)O3)cc1	-1.5	113.3*	-1.5	98.1*	47.2	-25.3	-5.2
C=C(CCCCCCCC(=O)O)C(=O)O	x	x	0.6	x	x	x	x
C[C@H](CO)N1C[C@H](C)[C@@H](CN(C)Cc2ccc(C(=O)Nc3ccccc3N)cc2)Oc2ccc(N(C)C)cc2CC1=O	12.4	121.8*	-2.3	102.1*	91.9	37.5*	75.5*
C[C@@H]1CCCCO[C@@H](CN(C)CC2CC2)[C@H](C)CN([C@H](C)CO)C(=O)c2cc(NC(=O)Nc3ccc(F)cc3)ccc2O1	-2.5	82.9	x	x	x	x	x
C[C@H](CO)N1C[C@H](C)[C@H](CN(C)Cc2ccc(Cl)c(Cl)c2)Oc2c(NC(=O)Nc3ccc(C(F)(F)F)cc3)cccc2C1=O	x	127.8*	-0.2	104.7*	100.9*	7.0	98.4*
